# Where two headings read alike, the source gives them in different places.
# What was measured:
# [1] = cited from earlier work
# H81L [2] = target: T1, H81L (Homo sapiens, UniProt Q8WWM9, H81L); test: UV-Vis difference spectroscopy titration of ferric cytoglobin; assay type: binding; conditions: SD, n = 3
# In short: (§1)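 Ferric globin (5–15 μM) was titrated with imidazole stocks (1–100 mM) to about 100–15000 μM final. Buffer was 100 mM sodium phosphate, pH 7.4, at 25 °C. UV-Vis difference spectra were taken, and the max–min absorbance difference was plotted against ligand. KD came from a 1:1 quadratic binding fit. At least triplicate, with ≥2 protein batches; mean ± SD.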
# Wild-type Cygb [3] = target: T2, Wild-type Cygb (Homo sapiens, UniProt Q8WWM9); test: as above; assay type: binding; conditions: SD, n = 3
# In short: as §1
# H81Q [4] = target: T3, H81Q (Homo sapiens, UniProt Q8WWM9, H81Q); test: as above; assay type: binding; conditions: SD, n = 3
# In short: as §1
# H81A [5] = target: T4, H81A (Homo sapiens, UniProt Q8WWM9, H81A); test: as above; assay type: binding; conditions: SD, n = 3
# In short: as §1
# H81W [6] = target: T5, H81W (Homo sapiens, UniProt Q8WWM9, H81W); test: as above; assay type: binding; conditions: SD, n = 3
# In short: as §1
# H81L [7] = target: T1, H81L; test: UV-Vis difference spectroscopy titration of ferric cytoglobin; assay type: binding; conditions: SD, n = 3; remark: listed apart in the source
# Wild-type Cygb [8] = target: T2, Wild-type Cygb; test: as above; assay type: binding; conditions: SD, n = 3; remark: listed apart in the source
# K116E [9] = target: T6, K116E (Homo sapiens, UniProt Q8WWM9, K116E); test: as above; assay type: binding; conditions: SD, n = 3
# H81Q [10] = target: T3, H81Q; test: as above; assay type: binding; conditions: SD, n = 3; remark: listed apart in the source
# H81A [11] = target: T4, H81A; test: as above; assay type: binding; conditions: SD, n = 3; remark: listed apart in the source
# H81W [12] = target: T5, H81W; test: as above; assay type: binding; conditions: SD, n = 3; remark: listed apart in the source
# H81A [13] = target: T4, H81A; test: UV-Vis difference spectroscopy titration of ferric cytoglobin; assay type: binding; conditions: SD, n = 3; remark: listed apart in the source
# In short: (§2)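 Sodium oleate stocks (50 mM in water, −20 °C) were diluted in buffer before use. Ferric globin (5–15 μM) in 100 mM sodium phosphate, pH 7.4, 25 °C was titrated with 200 μM–5 mM stocks to about 60–1500 μM oleate. The max–min difference-spectrum amplitude was plotted against oleate, and KD came from a 1:1 quadratic fit. At least triplicate, with ≥2 protein batches; mean ± SD.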
# V105Y = V105Y (Homo sapiens, UniProt Q8WWM9, V105Y); test: as above; assay type: binding; conditions: SD, n = 3
# In short: as §2
# K116E [14] = target: T6, K116E; test: as above; assay type: binding; conditions: SD, n = 3; remark: listed apart in the source
# In short: as §2
# T91D = T91D (Homo sapiens, UniProt Q8WWM9, T91D); test: as above; assay type: binding; conditions: SD, n = 3
# In short: as §2
# R84E = R84E (Homo sapiens, UniProt Q8WWM9, R84E); test: as above; assay type: binding; conditions: SD, n = 3
# In short: as §2
# H81Q [15] = target: T3, H81Q; test: as above; assay type: binding; conditions: SD, n = 3; remark: listed apart in the source
# In short: as §2
# H81W [16] = target: T5, H81W; test: as above; assay type: binding; conditions: SD, n = 3; remark: listed apart in the source
# In short: as §2
# H81L [17] = target: T1, H81L; test: as above; assay type: binding; conditions: SD, n = 3; remark: listed apart in the source
# In short: as §2
# L108Q = L108Q (Homo sapiens, UniProt Q8WWM9, L108Q); test: as above; assay type: binding; conditions: SD, n = 3
# In short: as §2
# [18] = 37°C, 100 mM sodium phosphate, pH 7.4
# T1 sequence (Q8WWM9 whole entry H81L): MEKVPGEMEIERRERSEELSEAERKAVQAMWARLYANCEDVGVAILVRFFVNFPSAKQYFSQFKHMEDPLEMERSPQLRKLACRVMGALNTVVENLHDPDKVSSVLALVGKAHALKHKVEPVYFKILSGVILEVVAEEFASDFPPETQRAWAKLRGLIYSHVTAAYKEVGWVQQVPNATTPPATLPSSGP
# T3 sequence (Q8WWM9 whole entry H81Q): as the sequence (Q8WWM9 whole entry H81L) above, with L81Q counted along it
# T5 sequence (Q8WWM9 whole entry H81W): as the sequence (Q8WWM9 whole entry H81L) above, with L81W counted along it
# T4 sequence (Q8WWM9 whole entry H81A): as the sequence (Q8WWM9 whole entry H81L) above, with L81A counted along it
# T2 sequence (Q8WWM9 whole entry): as the sequence (Q8WWM9 whole entry H81L) above, with L81H counted along it
# T6 sequence (Q8WWM9 whole entry K116E): as the sequence (Q8WWM9 whole entry H81L) above, with L81H, K116E counted along it
# L108Q, sequence (Q8WWM9 whole entry L108Q): as the sequence (Q8WWM9 whole entry H81L) above, with L81H, L108Q counted along it
# V105Y, sequence (Q8WWM9 whole entry V105Y): as the sequence (Q8WWM9 whole entry H81L) above, with L81H, V105Y counted along it
# T91D, sequence (Q8WWM9 whole entry T91D): as the sequence (Q8WWM9 whole entry H81L) above, with L81H, T91D counted along it
# R84E, sequence (Q8WWM9 whole entry R84E): as the sequence (Q8WWM9 whole entry H81L) above, with L81H, R84E counted along it
compound,measurement,setting,value
Myoglobin F43H: myoglobin mutant with histidine instead of Phe43(CD1) [reference compound],Nitrite reductase reaction rate constant,[1]; Mb values determined at 25°C,1.4 ± 0.1^c M^−1s^−1
Hemoglobin R-State: hemoglobin in the R-state [reference compound],Nitrite reductase reaction rate constant,[1]; [18],6.0^a M^−1s^−1
"c1c[nH]cn1 [Imidazole, imidazole]",Kd,H81L [2],23.5 ± 4.4 µM
same,Kd,Wild-type Cygb [3],820 ± 150 µM
same,Kd,H81Q [4],15.3 ± 11 µM
same,Kd,H81A [5],10.6 ± 6.2 µM
same,Kd,H81W [6],7.3 ± 0.9 µM
"CCCCCCCC(=O)O [Octanoic acid, octanoic acid, added as sodium octanoate]",Kd,H81L [7],950 ± 80 µM
same,Kd,Wild-type Cygb [8],1590 ± 740 µM
same,Kd,K116E [9],185000 ± 13000 µM
same,Kd,H81Q [10],250 ± 10 µM
same,Kd,H81A [11],1520 ± 890 µM
same,Kd,H81W [12],140 ± 10 µM
Myoglobin F43H/H64A: myoglobin double mutant Phe43(CD1) to His and His64 to Ala [reference compound],Nitrite reductase reaction rate constant,[1]; Mb values determined at 25°C,49.8 ± 1.5^c M^−1s^−1
"CCCCCCCC/C=C\CCCCCCCC(=O)O [Oleic acid, oleic acid (18:1 cis-9), added as sodium oleate]",Kd,H81A [13],24 ± 2 µM
same,Kd,V105Y,4.8 ± 3.2 µM
same,Kd,K116E [14],62 ± 23 µM
same,Kd,T91D,5.7 ± 1.4 µM
same,Kd,R84E,170 ± 90 µM
same,Kd,H81Q [15],46 ± 8 µM
same,Kd,H81W [16],32 ± 10 µM
same,Kd,H81L [17],36 ± 13 µM
same,Kd,L108Q,14 ± 3 µM
Myoglobin H64A: myoglobin distal histidine His64 to Ala mutant [reference compound],Nitrite reductase reaction rate constant,[1]; Mb values determined at 25°C,1.8 ± 0.3^b M^−1s^−1
Hemoglobin T-State: hemoglobin in the T-state [reference compound],Nitrite reductase reaction rate constant,[1]; [18],0.12^a M^−1s^−1
Myoglobin Wild-type: wild-type myoglobin [reference compound],Nitrite reductase reaction rate constant,[1]; Mb values determined at 25°C,5.6 ± 0.6^b M^−1s^−1
